Shown are actives, neighbours in structure and some others; about 3.1% of the full set was active somewhere.
RBBP9 inh – human RBBP9 inhibitors, primary screen, biochemical, fluorescence polarization, FP-Rh probe, HTS. Serine hydrolase RBBP9 (Homo sapiens), O75884. recombinant RBBP9. inhibition, % at 7.94 µM. 220,000 compounds, 0.2% hits. AID 1515, 2009;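 active = inhibition above the campaign mean of all tested compounds plus 3 SD, cut at about 14% in these data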;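 also: plate controls were DMSO wells with RBBP9 for no effect and wells lacking RBBP9 protein for full effect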
Target sequence (O75884 whole entry, looked up): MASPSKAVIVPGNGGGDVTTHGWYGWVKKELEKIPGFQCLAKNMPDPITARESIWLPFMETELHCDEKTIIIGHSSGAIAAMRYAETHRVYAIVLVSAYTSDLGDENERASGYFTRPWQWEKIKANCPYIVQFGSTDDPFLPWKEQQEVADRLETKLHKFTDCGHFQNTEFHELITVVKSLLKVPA
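System: RBBP9 protein / Quantity: 2.5 µM RBBP9 dispensing solution, before mixing / Also added: Serine-hydrolase probe FP-Rh, 375 nM pre-mixing / Dosing: 7.94 µM single dose, 0.794% DMSO / Timing: enzyme-compound preincubation 30 min, then probe labeling 45 min, 25 °C / Signal: FP readout at 525/598 nm / Controls: DMSO-treated enzyme wells and wells lacking RBBP9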
UHRF1 MBD2 ctr – UHRF1 methylated DNA binding inhibitors, primary screen, counter-screen for MBD2 inhibitor project, biochemical, TR-FRET, human UHRF1, single concentration; E3 ubiquitin-protein ligase UHRF1 (Homo sapiens), Q96T88; AID 687016, 2013; UHRF1 binding to methylated oligo; 370,000 compounds, 0.75% hits; inhibition, % at 4.4 µM;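 also: UHRF1 SRA domain binding a hemimethylated CpG hairpin DNA probe; 0% = median of test compound wells and 100% = reference inhibitor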
MBD2 DNA inh – inhibitors of MBD2 binding to methylated DNA, primary screen, biochemical, TR-FRET, DNA-binding domain, human | 370,000 compounds, 0.31% hits | MBD2 binding to methylated oligonucleotide | inhibition, % at 4.4 µM; in the data active = inhibition above about 13%
PRMT1 FP inh – PRMT1 methyltransferase inhibitors, primary screen, biochemical, fluorescence polarization; Protein arginine N-methyltransferase 1 (Homo sapiens), Q99873; recombinant PRMT1, activity-based probe fluorescence polarization; inhibition, % at 2.79 µM; 370,000 compounds, 1.3% hits; AID 652257, 2013;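 active = inhibition above about 21% made by adding two undisclosed values, limit read from the data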
Target sequence (Q99873 whole entry, looked up): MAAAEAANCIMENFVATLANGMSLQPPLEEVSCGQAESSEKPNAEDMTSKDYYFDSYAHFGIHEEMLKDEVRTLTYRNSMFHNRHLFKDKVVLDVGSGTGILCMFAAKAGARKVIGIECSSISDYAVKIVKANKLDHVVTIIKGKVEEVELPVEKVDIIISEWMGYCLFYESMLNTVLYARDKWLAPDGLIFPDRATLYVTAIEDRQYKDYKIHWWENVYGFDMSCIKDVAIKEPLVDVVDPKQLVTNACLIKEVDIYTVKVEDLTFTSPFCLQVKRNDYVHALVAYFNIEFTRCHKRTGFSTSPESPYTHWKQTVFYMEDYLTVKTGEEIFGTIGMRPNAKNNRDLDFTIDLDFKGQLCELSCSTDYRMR
LEDGF integ inh – blockers of LEDGF/p75-dependent integrase strand transfer – biochemical, TR-FRET, high throughput, primary screen | AID 743269, 2014 | TR-FRET IN-LEDGF/p75 DNA integration, Eu/Cy5 | HIV-1 integrase (with human LEDGF/p75) | 370,000 compounds, 0.64% hits | inhibition, % at 3.7 µM;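 active = inhibition above the screen-wide mean plus 3 SD, cut at about 13% in these data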;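 also: signal is the Cy5 over europium emission ratio at 671 and 618 nm; 0% = plate median of compound wells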
ABHD5-PLIN5 inh – ABHD5-PLIN5 interaction inhibitors, primary screen, cell lysate, split luciferase complementation, luminescence; Perilipin-5 (Homo sapiens) + 1-acylglycerol-3-phosphate O-acyltransferase ABHD5 (Homo …; Split G. princeps luciferase complementation, 4 h; inhibition, % at 4 µM; 360,000 compounds, 0.78% hits; AID 602281, 2012;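 active = inhibition above the mean inhibition across every tested compound plus 3 SD, cut at about 22% in these data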;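 also: 0% = DMSO only wells and the 100% control is not disclosed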
UHRF1 DNA bind – UHRF1 methylated DNA binding inhibitors, counter-screen for MBD2 inhibitor project, biochemical, TR-FRET, human UHRF1. shares compounds with MBD2 DNA inh. UHRF1 binding to methylated oligonucleotide. inhibition, % at 4.4 µM. 1,000 compounds, 25% hits. AID 720530, 2013;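 also: UHRF1 SRA domain binding a labeled hemimethylated CpG hairpin DNA; 0% = vehicle only and 100% = reference inhibitor with vehicle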
MBD2 confirm – inhibitors of MBD2 binding to methylated DNA, confirmation, biochemical, TR-FRET, DNA-binding domain, human; TR-FRET MBD2-DBD binding to methylated oligonucleotide; 1,000 compounds, 26% hits; shares compounds with MBD2 DNA inh; AID 720531, 2013; inhibition, % at 4.4 µM; in the data active = inhibition above about 14%
An asterisk follows results filed as active; nt = no result given. Rule as the data show it, unless noted: active = inhibition above about 21%; inactive = the rest.

SMILES	RBBP9 inh	UHRF1 MBD2 ctr	MBD2 DNA inh	PRMT1 FP inh	LEDGF integ inh	ABHD5-PLIN5 inh	UHRF1 DNA bind	MBD2 confirm
CN1CCCCC(NC(=O)c2ccc(F)cc2)C1=O (stereo not drawn)	nt	-2	-6	3	1	nt	nt	nt
CCCc1nnc(NC(=O)CCC(=O)N2CCN(c3ccccn3)CC2)s1	-1	19	14*	4	0	10	8	4
CCCCN(C)c1c2c(nc3ncnn13)CCCC2	nt	2	-3	-4	2	nt	nt	nt
N#Cc1cccc(NC(=O)c2cc(C3CCCCN3C(=O)c3ccc4c(c3)CCO4)on2)c1 (stereo not drawn)	nt	12	53*	0	-1	-4	4	3
COc1cc(OC)cc(C(=O)Nc2ccc3c(c2)CCCN3C(=O)c2cccs2)c1	nt	-3	25*	-1	0	13	3	3
CCOc1ccc(N=Nc2c(C)noc2C)cc1	-5	26*	18*	2	3	-1	12	2
CCSc1nc(C)nc2sc(C)c(C)c12	-11	-1	29*	-3	-1	-1	8	2
COC(=O)[C@]12C[C@H](CC(=O)NCc3cccc(C(F)(F)F)c3)C(=O)N(Cc3cccc4ccccc34)C1=C[C@H](C(C)(C)C)O[C@@H]2C	nt	0	25*	2	-1	nt	0	2
O=C(COc1ccc(Cl)cc1Cl)NC(=O)c1ccccc1	nt	0	0	2	-3	4	nt	nt
CC(=O)Nc1ccc(S(=O)(=O)CC(=O)CS(=O)(=O)c2ccc(NC(C)=O)cc2)cc1	nt	1	14*	9	-2	8	5	-1
Cc1ccc(C(=O)N/C(=C\c2ccccc2)C(=O)NCc2ccncc2)cc1	nt	3	2	2	2	6	nt	nt
O=C(Nc1cccc(F)c1)OCCN1CCCC12CCC(c1ccccc1)CC2 (stereo not drawn)	nt	-1	-5	1	-1	nt	nt	nt
COC(=O)[C@H](CC(C)C)N1Cc2nnn(Cc3ccc(C)cc3)c2-c2cc(F)ccc2S1(=O)=O	nt	1	-7	-5	6	nt	nt	nt
CCN(CC)CCNc1nc2cc(OC)c(OC)cc2c2nc(-c3ccccc3)nn12	-7	38*	31*	1	-4	9	34*	25*
COc1ccc(-c2nc3ccc(C)cn3c2Cc2ccccc2C(F)(F)F)cc1OC	nt	21*	14*	3	-2	nt	8	6
CCc1ccc(/C=C2\SC(=S)N(CCCC(=O)Nc3cc(C)on3)C2=O)cc1	nt	-1	15*	1	-1	-4	3	2
N#Cc1cccc(-c2ccccc2C(=O)NC2CCCCN(Cc3ccc(Cl)cc3)C2=O)c1 (stereo not drawn)	nt	2	4	0	0	nt	nt	nt
COc1ccc(C(=O)c2[nH]c(N)c(C(=O)c3ccccc3)c2-c2ccc(OC)c(OC)c2)cc1	nt	0	4	1	-4	nt	nt	nt
CN(C)C(=O)NCCCC#Cc1ccccc1	nt	0	-6	2	0	nt	nt	nt
Cc1ccccc1OCC(=O)NS(=O)(=O)c1ccc(Cl)cc1	nt	-2	14*	5	0	11	3	2
COc1cccc(NC(=O)N(C)C[C@H]2OCc3ccccc3-c3c(n(C)c4ccccc34)C(=O)N([C@H](C)CO)C[C@H]2C)c1	nt	-2	-1	1	2	nt	nt	nt
CC[C@@H](C)[C@@H]1CN([C@@H](C)CN2CCC[C@H]2CN2C(N)=NC[C@H]2CC(C)C)C(=N)N1CCCC1CCCC1	nt	3	2	4	1	-1	nt	nt
CC1Cc2ccccc2N1S(=O)(=O)c1ccc2c(c1)n(C)c(=O)c(=O)n2C (stereo not drawn)	-5	4	14*	-1	4	3	1	4
Cc1ccc(Br)cc1S(=O)(=O)Nc1cccnc1	nt	36*	18*	-1	11	9	2	4
CC(C)C[C@H]1COc2cccc(N3CCSCC3)c2S(=O)(=O)N1C	nt	5	1	1	4	nt	nt	nt
SMILES	RBBP9 inh	UHRF1 MBD2 ctr	MBD2 DNA inh	PRMT1 FP inh	LEDGF integ inh	ABHD5-PLIN5 inh	UHRF1 DNA bind	MBD2 confirm
O=C(COC(=O)CN1C(=O)c2ccccc2C1=O)Nc1ccccc1[N+](=O)[O-]	nt	24*	19*	2	1	-1	3	2
C=C(C)C(=O)Nc1cccc(C2=NOC3(C2)C[C@@H](C(N)=O)N(C(=O)c2cc([N+](=O)[O-])cc([N+](=O)[O-])c2C)C3)c1 (stereo partly drawn)	nt	34*	18*	0	9	-5	24*	12
CCOc1ccc(NC(=O)c2cccc(-n3cccc3)c2)cc1S(=O)(=O)N1CCOCC1	nt	54*	31*	2	6	5	77*	68*
c1ccc(Nc2c(-c3ccco3)nc3ccccn23)cc1	-5	-4	-5	13	6	4	nt	nt
C=C(C)C(=O)Nc1cccc(C2=NOC3(C2)C[C@@H](C(N)=O)N(C(=O)/C=C/CC)C3)c1 (stereo partly drawn)	nt	67*	39*	0	9	2	69*	43*
Cc1ccc(NC(=O)Cc2cccc(OC(F)F)c2)c(S(=O)(=O)N2CCOCC2)c1	nt	1	-5	-5	4	nt	nt	nt
CCCCCCCCN1CCS(=O)(=O)N(Cc2ccccc2)C(C(=O)OC)C1 (stereo not drawn)	nt	-1	-5	-1	-1	nt	nt	nt
CCCCOCCCNS(=O)(=O)Cc1ccccc1	0	0	20*	1	-1	-6	3	1
COc1ccc(CCC(=O)OCC(=O)NCc2ccc3c(c2)OCO3)cc1	nt	-3	1	1	-1	0	nt	nt
CCOC(=O)Cn1cc(/C=C/[N+](=O)[O-])c2ccccc21	-9	6	0	2	-2	19	nt	nt
COC(=O)[C@]1(C)N[C@H](CN(C)S(=O)(=O)c2ccc(OC)cc2)[C@@H]2C(=O)N(C)C(=O)[C@@H]21	nt	2	-4	-7	10	-3	nt	nt
Cc1ccc(OCC(=O)Nc2cccc(S(=O)(=O)N3CCCCC3)c2)c([N+](=O)[O-])n1	2	0	0	2	5	3	nt	nt
CN(C)[C@H]1CCN(c2ccc3c(c2)O[C@@H]2CCN(C2)S3(=O)=O)C1	nt	16	18*	5	0	nt	9	7
CC1CCCN(CCCNC(=O)c2ccc3c(c2)N(Cc2ccc(F)cc2)C(=O)c2ccccc2S3=O)C1 (stereo not drawn)	nt	-1	17*	0	0	0	7	3

Screening data: PubChem, The Scripps Research Institute Molecular Screening Center
